Shown are actives, neighbours in structure and some others; about 4.9% of the full set was active somewhere.
STAT3 act: activators of IL-6 induced STAT3 signaling; U3A cells, IL-6 STAT3-luciferase reporter, luminescence; 100% = signal with IL-6 EC80 alone; activation (% of control), % at 5.6 µM; 0.91% of 190,000 active; AID 871;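 active means activation above the screen-wide mean of compound activation plus 3 SD, cut at about 130% in these data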;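 further: 0% = background luminescence of wells with medium and substrate only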
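Material: human U3A cells carrying STAT3-luciferase construct. Measured by: reporter luminescence signal. Timing: compound 1 h, then IL-6 6 h at 37 °C.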
APP 5'UTR act: activates APP 5'UTR luciferase reporter | AID 1276 | activation, % at 2 µM | 1% of 190,000 active | SH-SY5Y APP 5'UTR luciferase reporter, luminescence; zero percent = DMSO vehicle wells;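 active means activation above a set limit, based on mean plus 3 SD of controls, cut at about 140% in these data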
STAT1 blocker: reduces IFN-gamma driven STAT1 reporter signal; 0.35% of 200,000 active; inhibition, % at 5.5 µM; NIH 3T3 STAT1-luciferase reporter, luminescence;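 active means inhibition above a set limit, the mean inhibition across all tested compounds plus 3 SD, cut at about 34% in these data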;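 further: 0% = IFN-gamma with DMSO and 100% = IFN-gamma with 300 µM nifuroxazide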
STAT1 activator: increases IFN-gamma driven STAT1 reporter signal; NIH 3T3 STAT1-luciferase reporter, luminescence; 100% = IFN-gamma alone, no compound; activation (% of control), % at 5.5 µM; 2.6% of 200,000 active;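 active means activation above the screen-wide mean activation plus 3 SD, cut at about 130% in these data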;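 further: raw ratio to IFN-gamma control signal so 100% means no change and 0% no light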
STAT3 inh: inhibitors of IL-6 induced STAT3 signaling | inhibition, % at 5.5 µM | 0.89% of 190,000 active | U3A cells, IL-6 STAT3-luciferase reporter, luminescence; host cell line lacks STAT1;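 active means inhibition above the mean inhibition across all screened compounds plus 3 SD, cut at about 44% in these data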;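 further: 0% = DMSO only wells and 100% = 100 µM nifuroxazide control wells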
NF-kB neuron act: NF-kB expression increase, human neuronal cells. 1.6% of 190,000 active. fold change at 12.5 µM. NF-kB reporter expression; active compounds read high. AID 1239; in the data active means fold change above about 3.3
Numbers without * were called inactive; . = not tested or not shown.

SMILES	STAT3 act	APP 5'UTR act	STAT1 blocker	STAT1 activator	STAT3 inh	NF-kB neuron act
N=C1C(c2nc3ccccc3s2)=C(O)CN1c1ccccc1	103	17	-55	149*	4	1.6
N#Cc1ccccc1S(=O)(=O)c1ccccc1C(=O)Nc1ccccc1	104	1	1	99	3	0.88
COc1ccc2oc(=O)c(/C(C)=N/Nc3nc(-c4cc(C)ccc4C)cs3)cc2c1	107	-7	-2	102	-4	1
O=C(Nc1ccc(N2CCOCC2)cc1)c1cnsn1	31	24	44*	60	87*	0.58
COc1ccc(C(=O)Nc2ccc(Cl)cc2C(=O)N2CCCC(C)C2)cc1OC (configuration not stated)	114	-6	-12	110	-16	0.71
C/C(=N\NC(=O)c1c[nH]c2ccccc12)c1ccc2c(c1)OCO2	100	10	-39	135*	6	0.84
CCC(C)(C)c1ccc(Oc2ccc(N)cc2)cc1	35	-80	70*	34	81*	0.27
O=C(Nc1ccc2c(c1)CCC2)c1cnccn1	91	105	-46	143*	10	2.6
Cc1ccc(-c2csc(NC(=O)CN3C(=O)CCC3=O)n2)cc1	86	4	-2	102	18	1.2
COc1cc(NC(=O)c2ncn[nH]2)cc(OC)c1OC	101	-3	2	99	2	1.1
CCOc1ncccc1C(=O)OCC(=O)c1cc(C)n(Cc2ccco2)c1C	99	164*	-20	118	6	4.6*
Cc1ccc(CCC(=O)Nc2ccccc2F)s1	86	103	-42	137*	23	2.2
CN1CCC(N(C)C(=O)c2cc(=O)c3ccccc3o2)CC1	102	-10	-4	104	4	1.1
CCOc1ccc2nc(N/C(N)=N/C(=S)Nc3ccc(C)c(C)c3)nc(C)c2c1	95	-5	11	91	4	1.1
CC(=O)c1c(C)[nH]c(C(=O)OCCOc2ccccc2)c1C	31	212*	50*	53	84*	2.5
O=C1OC(Cc2ccccn2)C(O)=C1C1=NCCCN1 (configuration not stated)	101	8	-12	110	-2	1.4
Cc1ccc(Nc2ncnc3nc[nH]c23)cc1Cl	104	98	-11	110	4	3.3*
COc1ccc(S(=O)NC2CCCCC2)c(OC)c1C (configuration not stated)	103	-3	-4	103	0	1.1
COc1ccc(CCNC(=O)CCCN2C(=O)c3ccccc3C2=O)cc1	95	-8	-8	105	11	1.1
CC(C)NC(=S)N1CCN(C/C=C/c2ccccc2)CC1	96	26	1	98	12	1.1
N#Cc1ccccc1NC(=O)c1ccc(-c2ccccc2Cl)o1	94	45	-46	138*	8	2.1
COc1cccc(C(=O)Nc2nc(-c3ccc(S(=O)(=O)N4CCOCC4)cc3)cs2)c1	63	-3	47*	55	48*	0.19
COc1ccccc1C1N(c2ccc(Cl)cc2)C(=O)C2CCCN21 (configuration not stated)	134*	0	5	95	-39	0.96
Cc1ccc(C(=O)N/N=C/c2ccc3c(c2)OCO3)o1	131	35	-42	138*	-30	2
COc1ccc(/C=C2\CCc3ccccc3C2=O)cc1OC	105	62	7	94	4	3.6*
SMILES	STAT3 act	APP 5'UTR act	STAT1 blocker	STAT1 activator	STAT3 inh	NF-kB neuron act
Clc1ccccc1Cn1nnc(-c2ccccc2)n1	109	49	-46	141*	-2	2.3
CCOc1ccc(-c2csc3ncn(-c4ccc(OC)cc4)c(=O)c23)cc1	93	6	-4	102	10	1.2
CCOc1cc(C2NC(=O)NC(c3ccccc3)=C2C(=O)c2ccccc2)c(Br)cc1OCC(=O)O (configuration not stated)	92	8	-11	108	16	1.1
Cc1csc(SCC(=O)Nc2ccc3c(c2)OCCO3)n1	93	37	-39	132*	13	1.6
COc1ccc(O)c(C(=O)CC(=O)c2ccccc2C)c1	88	77	-50	145*	19	2.3
COc1cc(Br)cc(CNc2ccc(F)c([N+](=O)[O-])c2)c1O	96	4	1	100	13	0.67
CCOC(=O)CNC(=O)c1sc(NC(=O)c2ccccc2F)nc1C	102	91	-31	129*	0	2.5
O=C(c1ccc(F)cc1)N(c1ccccn1)C1CCCCC1	96	-15	6	92	12	0.93

Assay outcomes: PubChem, several laboratories
